Source: PubChem
SKKanGAS inh = inhibitors of SKKanGAS S. pyogenes growth in kanamycin (SK-promoter or general growth effect) | AID 1662 | inhibition, % at 7.5 µM | BacTiter-Glo, 6 h | actives 1.3% (n = 300,000);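 active = mean replicate score, as percent of positive control median, at least 50; inconclusive = mean below 50 but one replicate at or above 50; inactive = mean and every replicate below 50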;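 also: strain carries kanamycin resistance gene driven by streptokinase promoter and grows in 40 µg/ml kanamycin; loss of luminescence reflects streptokinase promoter inhibition or plain growth inhibition; 0% = median of DMSO wells and 100% = positive control at its reference dose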
ARFGAP1 inh = inhibitors of rat ARFGAP1. inhibition, % at 16.5 µM. actives 0.26% (n = 360,000). Arfgap1-stimulated ARF1 GTP hydrolysis, GDP FP detection. Q62848;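 active = inhibition above a per-plate limit, mean inhibition of low control wells plus 3 SD, cut at about 25% in these data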;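 also: 0% = DMSO wells with enzyme and 100% = wells lacking Arfgap1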
Target sequence (Q62848 1-136 limits assumed): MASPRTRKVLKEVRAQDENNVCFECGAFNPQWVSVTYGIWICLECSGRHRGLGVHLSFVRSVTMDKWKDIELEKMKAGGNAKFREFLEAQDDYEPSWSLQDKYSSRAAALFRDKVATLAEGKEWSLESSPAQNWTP
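Material: truncated rat Arfgap1 GAP domain; Incubation: compound-enzyme preincubation 20 min, reaction 120 min, detection 60 min, 25 °C; Read-out: percent inhibition of Arfgap1-stimulated GTP hydrolysis; Technique: FP, GDP Alexa 633 tracer displaced from anti-GDP antibody, 620/688 nm; Controls: No-Arfgap1 wells (100%) versus DMSO full-reaction wells (0%); Replication: single well per compound.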
sPLA2-III inh = Inhibits HGIII-sPLA2 liposome hydrolysis, primary screen | Q9NZ20 | QFRET BODIPY PC-A2 liposome hydrolysis, fluorescence | inhibition, % at 12.2 µM | actives 0.56% (n = 370,000) | AID 743126;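 active = inhibition above mean plus 3 SD of compounds lying within the high and low control bounds, cut at about 19% in these data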;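 also: 0% = median of test compound wells and 100% = no enzyme DMSO wells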
ASAP1 inh = ASAP1 ArfGAP inhibition; inhibition, % at 16.5 µM; actives 0.19% (n = 360,000); ASAP1-stimulated ARF1 GTP hydrolysis, GDP FP detection; in the data active = inhibition above about 25%;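 also: 0% = vehicle with enzyme and substrate and 100% = no enzyme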
Target sequence (Q9ULH1 325-724 limits assumed): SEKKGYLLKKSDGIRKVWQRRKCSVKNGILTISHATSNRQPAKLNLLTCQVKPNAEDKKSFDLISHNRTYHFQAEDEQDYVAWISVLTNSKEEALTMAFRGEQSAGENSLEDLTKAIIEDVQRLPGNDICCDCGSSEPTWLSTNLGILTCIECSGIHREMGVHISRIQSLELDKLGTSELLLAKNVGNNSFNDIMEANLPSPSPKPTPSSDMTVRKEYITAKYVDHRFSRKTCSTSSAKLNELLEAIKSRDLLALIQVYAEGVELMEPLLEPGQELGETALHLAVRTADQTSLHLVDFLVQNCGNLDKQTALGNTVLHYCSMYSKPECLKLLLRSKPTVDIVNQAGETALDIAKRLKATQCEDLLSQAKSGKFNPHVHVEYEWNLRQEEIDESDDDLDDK
Calb FLC = affects C. albicans growth with fluconazole. actives 0.57% (n = 300,000). growth inhibition, % (test concentration not listed). C. albicans CaCi-2 (fluconazole-resistant clinical isolate) + fluconazole, Alamar Blue growth, 48 h. AID 1979;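 active = growth inhibition above about 58% in most replicates, limit read from the data, passing the limit was not always enough; inconclusive = exactly half the replicates above a set limit; inactive = most replicates below a set limit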;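 also: all wells also contain fluconazole at 8 µg/ml as a sub-toxic cotreatment; 0% = median of DMSO wells and 100% = median of geldanamycin control wells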
* marks the source's active call; other numbers are inactive results; u = inconclusive; x = not tested or not shown. This is a sample that favours compounds with a hit; in the whole collection about 2.3% have one here.

SMILES | SKKanGAS inh | ARFGAP1 inh | sPLA2-III inh | ASAP1 inh | Calb FLC
O=C(c1cccc(F)c1)N(Cc1ccccn1)CC1CCCO1 (centres undefined) | x | x | 8 | x | x
O=C(NNC(=O)c1cc2ccccc2cc1O)Nc1ccccc1F | 3 | 12 | 14 | -1 | 87*
Cc1cccc(N=C2NN=C(c3ccc4c(c3)OCCO4)CS2)c1 | 12 | -1 | 3 | 1 | 3
O=[N+]([O-])c1ccc(O)c(Nc2ncnc3ccc(Br)cc23)c1 | 51* | -5 | -5 | -3 | 85*
CCOC(=O)[C@@]12CCCC=C1N(CCc1ccc(Cl)cc1)C(=O)[C@H]2CC(=O)N1CCN(C(=O)c2ccco2)CC1 | x | x | 2 | x | x
COc1cccc(/C=N/NC(=O)C(=O)Nc2ccccc2OC(F)(F)C(F)F)c1O | 38 | 8 | -22 | 5 | 109*
O=C(CCCCCNC(=O)c1ccccc1)N=Nc1c(O)[nH]c2c(Br)cc(Br)cc12 | 59* | x | x | x | 13
O=C(CC1CCCC1)N[C@@H](Cc1cccnc1)C(=O)N1CCC[C@H]1C(=O)NCCc1ccccc1Cl | x | -3 | 7 | 6 | x
CNC(=O)c1nnsc1S(=O)c1ccc(Cl)cc1 (centres undefined) | 44 | 5 | 5 | -2 | 105*
O=[N+]([O-])c1ccc(/C=N/Nc2nc(-c3ccccc3)c3cc(Br)ccc3n2)o1 | 95* | -2 | -2 | -1 | 7
CCn1cc(C(=O)O)c(=O)c2cc(F)c(N3CCNCC3)cc21 | 4 | x | x | x | x
O=C(NC(=S)NNC(=O)c1cccs1)c1ccco1 | 61* | -4 | 8 | 6 | -3
COc1ccccc1/C=N/NC(=O)CSc1ccc2ccccc2n1 | 1 | 6 | -1 | 7 | 9
C=CCOC(=O)C1=C(C)NC(SCC(=O)NC(=O)OCC)=C(C#N)C1c1cccnc1 (centres undefined) | 5 | -10 | -4 | -2 | 99*
COC(=O)c1ccc(NC(=O)c2nc(S(=O)(=O)Cc3cccc(C)c3)ncc2Cl)cc1 | 104* | 3 | -10 | 2 | 0
COc1cc(OC)c2cc(C(=O)N/N=C/c3ccccc3O)[nH]c2c1 | 103* | -3 | 2 | -4 | 81*
Cc1cc(O)ccc1NC(=S)NC(=O)c1cncc(Br)c1 | 74* | 10 | -5 | -5 | 87*
C=CCN1C(=O)[C@@H](CC(=O)N2CCN(C(=O)c3ccco3)CC2)[C@]2(C(=O)OCC)CCCCC/C=C/12 | x | x | -2 | x | x
Cc1cc(/C=C2\SC(=Nc3ccc(F)cc3)NC2=O)c(C)n1-c1ccc(S(N)(=O)=O)cc1 | 61* | 16 | -19 | 19 | 1
CC(=O)NC(=S)Nc1ccc(NC(=S)NC(=O)/C=C/c2ccco2)cc1 | 83* | 13 | 2 | 1 | -6
S=C(NCc1ccccc1)NCc1ccc(CNC(=S)NCc2ccccc2)cc1 | 3 | 1 | -54 | -14 | 5
Cc1nc2cc(C(=O)N3CCN(C(=O)C(C)(C)C)CC3)ccc2n1C1CCCC1 | x | x | 6 | x | x
NC(N)=N/N=C/c1ccc(OCc2ccccc2)cc1 | 6 | 3 | 14 | -2 | -12
O=C(NC1CCCCC1)C(c1ccc2ncccc2c1)N(Cc1ccc2c(c1)OCO2)C(=O)c1ccc2c(c1)OCCO2 (centres undefined) | 7 | 4 | 3 | -4 | 6
O=C(O)c1ccc(NC2=C/C(=N/S(=O)(=O)c3ccccc3)c3ccccc3C2=O)cc1 | x | 0 | -3 | -3 | x
SMILES | SKKanGAS inh | ARFGAP1 inh | sPLA2-III inh | ASAP1 inh | Calb FLC
O=C(Nc1nc(-c2ccccn2)cs1)c1cc(Cl)ccc1[N+](=O)[O-] | 95* | 1 | 9 | -11 | -2
O=C(O)c1ccc(CSc2nc(-c3ccc(Cl)cc3)cc(C(F)(F)F)n2)cc1 | 52* | -12 | 3 | -11 | -2
CCn1c(SCc2ccccc2Cl)nc2ccccc21 | 74* | -7 | -2 | -19 | 19
NC(=O)c1c(N)[nH]c(C(=O)c2ccccc2)c1-c1ccccn1 | x | x | -1 | x | x
Cc1ccc(NC(=O)c2ccc(CN3CC(=O)N4CCCCC4C3=O)cc2)c(C)c1 (centres undefined) | 2 | 6 | 5 | 4 | 0
Cc1ccc(NC(=O)c2ccccc2NS(=O)(=O)c2ccc(F)cc2)cc1S(=O)(=O)N1CCCCC1 | 60* | 1 | -74 | 13 | -1
CC1CC(C)(C)NC(=S)N1CC(=O)NCc1ccc(Cl)cc1 (centres undefined) | -6 | 3 | 15 | -2 | -1
Cc1ccc(S(=O)(=O)CC(=O)Nc2ncc([N+](=O)[O-])s2)cc1 | 9 | 11 | -9 | -3 | -4
CC[C@@H]1CC=C[C@H]2[C@H]1C(=O)N(Cc1ccccc1)[C@H]2c1cc(C)ccc1F | 58* | x | x | x | -12
O=[N+]([O-])c1cc([N+](=O)[O-])c2oc(-c3ccccc3)c(Br)c2c1O | 69* | x | x | x | u
Cc1cc(C)cc(OCC(=O)NNC(=S)NC(=O)C2CC2)c1 | 87* | -8 | 18 | 6 | 119*
C[C@@H]1ON(C)[C@H]2C[C@H]3c4cc(-c5ccccc5)ccc4CCN3C[C@@H]12 | x | -1 | -1 | -4 | x
O=[N+]([O-])c1cc(C(F)(F)F)ccc1NCCc1c[nH]c2ccccc12 | 23 | 10 | -90 | -1 | 23
O=C(OCc1ccccc1)[C@H](Cc1ccccc1)NC(=O)[C@@H]1CC=C[C@@H]2CCN(CCc3ccccc3)C(=O)[C@@H]21 | x | x | -12 | x | x
O=C(/C=C/c1cccc(Cl)c1)c1nc2ccccc2[nH]1 | 17 | 0 | -6 | 6 | 99*
Cc1ccc(O)c(NC(=S)NC(=O)c2ccc(-c3ccc(Cl)cc3)o2)c1 | 96* | -1 | -3 | 16 | 29
Cc1cccc(Oc2nc(-c3ccncc3)nc3ccccc23)c1 | u | -4 | -7 | -1 | -2
COC(=O)[C@]12C[C@H](CC(=O)NCc3ccccc3)C(=O)N(Cc3ccco3)C1=C[C@H](C(C)C)O[C@@H]2C1CC1 | x | x | -9 | x | x
COc1ccc(OCC(=O)Nc2ccc3c(c2)CCC3)cc1 | x | 4 | 4 | -4 | x
CCCCCC(=O)NC(=S)NC1C2CC3CC(C2)CC1C3 (centres undefined) | 83* | 11 | 0 | 7 | -1
CCOc1ccc(C(NC(=O)CC)c2c(O)ccc3ccccc23)cc1 (centres undefined) | 3 | 1 | -32 | 7 | -41
S=c1nc(SCc2ccccc2)[nH]c2ccccc12 | 76* | -1 | -12 | 8 | 35
Cc1ccc(/C=N/NC(=O)CSc2nc3nc(C)cc(C)n3n2)cc1 | 7 | 19 | 8 | -9 | -5
O=S(=O)(N/N=C/c1ccc(Cl)cc1)c1ccc(Cc2ncc(C(F)(F)F)cc2Cl)s1 | 50* | 7 | -13 | 4 | -3
CCC(CO)Nc1cccc2c1S(=O)(=O)N(Cc1cn(Cc3cccc(F)c3)nn1)Cc1ccccc1O2 (centres undefined) | x | x | -23 | x | x
CC(C)C[C@H](NC(=O)c1nc[nH]c1C(=O)NC1CCN(C(=O)OC(C)(C)C)CC1)C(=O)OCc1ccccc1 | 73* | 3 | -6 | 13 | 6
